From ChEMBL document CHEMBL1157042, “Triazole incorporated thiazoles as a new class of anticonvulsants: design, synthesis and in vivo screening” (Eur J Med Chem, 2010)
Active and inactive are the calls of the source.

Assays:
[1] = system: Mus musculus; test: Anticonvulsant activity in Swiss albino mouse assessed as inhibition of maximum electric shock-induced motor impairment at 300 mg/kg, ip after 0.5 hrs; format: functional, organism-based; parameters: dose 300 mg/kg
How it was run: (§1)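 Albino mice of either sex (25–30 g), 6 per group, given drug i.p. in polyethylene glycol at 30, 100 and 300 mg/kg. Maximal electroshock was applied at 0.5 h and 4.0 h. Protection meant abolition of hind limb tonic extension.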

[2] = system: Mus musculus; test: Anticonvulsant activity in Swiss albino mouse assessed as inhibition of PTZ-induced motor impairment at 300 mg/kg, ip after 4 hrs; format: functional, organism-based; parameters: dose 300 mg/kg
How it was run: (§2)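 Albino mice of either sex (25–30 g), 6 per group. Test compound was given i.p. in polyethylene glycol at 30, 100 or 300 mg/kg, and subcutaneous pentylenetetrazole challenge followed 0.5 h or 4.0 h later. Activity was scored as protection in half or more of the mice.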

[3] = system: Mus musculus; test: Neurotoxicity in Swiss albino mouse at 300 mg/kg, ip after 4 hrs; format: toxicity, organism-based; parameters: dose 300 mg/kg, route intraperitoneal; conditions: in vivo
[4] = system: Mus musculus; test: Anticonvulsant activity in ip dosed Swiss albino mouse assessed as inhibition of maximum electric shock-induced motor impairment after 4 hrs; format: functional; conditions: read-out: MED
[5] = system: Mus musculus; test: Neurotoxicity in Swiss albino mouse at 300 mg/kg, ip after 0.5 hrs; format: toxicity, organism-based; parameters: dose 300 mg/kg, route intraperitoneal; conditions: in vivo
[6] = system: Mus musculus; test: Anticonvulsant activity in ip dosed Swiss albino mouse assessed as inhibition of PTZ-induced motor impairment after 0.5 hrs; format: functional; conditions: read-out: MED
How it was run: (§3)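 Albino mice of either sex (25–30 g), 6 per group, dosed i.p. in polyethylene glycol at 30, 100 or 300 mg/kg. Subcutaneous pentylenetetrazole was given at 0.5 h or 4.0 h, and mice were watched for 30 min. Protection meant no threshold seizure (single clonic spasm episode of at least 5 s). The value is the minimum dose protecting half or more.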

[7] = system: Mus musculus; test: Anticonvulsant activity in ip dosed Swiss albino mouse assessed as inhibition of maximum electric shock-induced motor impairment after 0.5 hrs; format: functional; conditions: read-out: MED
[8] = Neurotoxicity in ip dosed Swiss albino mouse after 0.5 hrs; format: toxicity, organism-based; conditions: in vivo
How it was run: (§4)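 Albino mice of either sex (25–30 g), 6 per group, received i.p. doses of 30, 100 and 300 mg/kg in polyethylene glycol. Trained mice were tested on the rotorod at 0.5 h and 4.0 h. Neurotoxicity was failure to keep balance on the rod for at least 1 min in each trial. The value recorded is the minimum dose affecting half or more of the mice.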

[9] = system: Mus musculus; test: Anticonvulsant activity in ip dosed Swiss albino mouse assessed as inhibition of PTZ-induced motor impairment after 4 hrs; format: functional; conditions: read-out: MED; how it was run: as §3
[10] = system: Mus musculus; test: Anticonvulsant activity in Swiss albino mouse assessed as inhibition of PTZ-induced motor impairment at 300 mg/kg, ip after 0.5 hrs; format: functional, organism-based; parameters: dose 300 mg/kg; how it was run: as §2
[11] = system: Mus musculus; test: Anticonvulsant activity in Swiss albino mouse assessed as inhibition of maximum electric shock-induced motor impairment at 300 mg/kg, ip after 4 hrs; format: functional, organism-based; parameters: dose 300 mg/kg; how it was run: as §1
[12] = Neurotoxicity in ip dosed Swiss albino mouse after 4 hrs; format: toxicity, organism-based; conditions: in vivo; how it was run: as §4
[13] = system: Mus musculus; test: Anticonvulsant activity in po dosed Swiss albino mouse assessed as inhibition of maximum electric shock-induced motor impairment after 2 hrs; format: functional
How it was run: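 Phase IV: same procedure as i.p. phase II (MES protection, or rotorod failure for at least 1 min per trial), but drugs were given orally. Groups of 10 albino mice got a dose range yielding at least three points within 10–90% effect. ED50 or TD50 was read at the indicated time via Litchfield–Wilcoxon.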

[14] = system: Mus musculus; test: Sedative-hypnotic activity in ip dosed Swiss albino mouse after 24 hrs; format: organism-based; conditions: in vivo
[15] = system: Mus musculus; test: Anticonvulsant activity in ip dosed Swiss albino mouse assessed as inhibition of PTZ-induced motor impairment; format: functional
[16] = Toxicity in ip dosed Swiss albino mouse after 24 hrs; format: organism-based; conditions: in vivo
How it was run: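 Albino mice of either sex (25–30 g), in groups of 10, received a range of i.p. doses in polyethylene glycol until at least three points fell within 10–90% effect. Mortality was scored 24 h after injection.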

[17] = system: Mus musculus; test: Anticonvulsant activity in ip dosed Swiss albino mouse assessed as inhibition of maximum electric shock-induced motor impairment; format: functional

SMILES | inhibition [2] | Activity [3] | minimal effective dose [4] | Activity [5] | minimal effective dose [7] | MTD at 0.5 h [8] | minimal effective dose [9] | inhibition [10] | MTD at 4 h [12] | also measured
Cc1ccc(-n2c(Nc3nc(-c4ccccc4)cs3)n[nH]c2=S)cc1 | inactive | Non-toxic | 300 mg/kg | Non-toxic |  |  |  |  |  | inhibition [1]: inactive; minimal effective dose [6]: 300 mg/kg
COc1ccccc1-n1c(Nc2nc(-c3ccc(Cl)cc3)cs2)n[nH]c1=S | inactive | Non-toxic | 100 mg/kg |  | 100 mg/kg | 300 mg/kg |  |  |  | minimal effective dose [6]: 100 mg/kg
Cc1ccccc1-n1c(Nc2nc(-c3ccc(Cl)cc3)cs2)n[nH]c1=S |  |  |  |  | 100 mg/kg | 300 mg/kg | 300 mg/kg | inactive | 300 mg/kg | inhibition [11]: inactive
COc1ccccc1-n1c(Nc2nc(-c3ccc([N+](=O)[O-])cc3)cs2)n[nH]c1=S | inactive |  | 100 mg/kg |  | 100 mg/kg | 100 mg/kg |  | inactive | 300 mg/kg | 
O=C1NC(=O)C(c2ccccc2)(c2ccccc2)N1 [PHENYTOIN] | inactive |  | 30 mg/kg |  | 30 mg/kg | 100 mg/kg |  | inactive | 100 mg/kg | ED50 [13]: 9.16 mg/kg; HD50 [14]: 182 mg/kg; ED50 [15]: > 300 mg/kg; LD50 at 24 h [16]: 224 mg/kg
COc1ccccc1-n1c(Nc2nc(-c3ccc(Br)cc3)cs2)n[nH]c1=S | inactive |  | 300 mg/kg |  | 300 mg/kg | 100 mg/kg |  | inactive | 300 mg/kg | 
COc1ccc(-n2c(Nc3nc(-c4ccc(Br)cc4)cs3)n[nH]c2=S)cc1 | inactive | Non-toxic | 300 mg/kg | Non-toxic | 300 mg/kg |  |  | inactive |  | 
Cc1ccccc1-n1c(Nc2nc(-c3ccccc3)cs2)n[nH]c1=S | inactive |  |  | Non-toxic | 100 mg/kg |  |  | inactive | 300 mg/kg | inhibition [11]: inactive
Cc1ccc(-n2c(Nc3nc(-c4ccc([N+](=O)[O-])cc4)cs3)n[nH]c2=S)cc1 | inactive |  | 300 mg/kg |  | 100 mg/kg | 100 mg/kg |  |  | 100 mg/kg | minimal effective dose [6]: 300 mg/kg
S=c1[nH]nc(Nc2nc(-c3ccccc3)cs2)n1-c1ccccc1 |  |  |  | Non-toxic | 300 mg/kg |  | 300 mg/kg | inactive | 300 mg/kg | inhibition [11]: inactive
S=c1[nH]nc(Nc2nc(-c3ccc(Br)cc3)cs2)n1-c1ccccc1 | inactive |  | 300 mg/kg | Non-toxic |  |  |  | inactive | 300 mg/kg | 
COc1ccc(-n2c(Nc3nc(-c4ccccc4)cs3)n[nH]c2=S)cc1 |  | Non-toxic | 100 mg/kg | Non-toxic | 100 mg/kg |  | 300 mg/kg | inactive |  | 
COc1ccccc1-n1c(Nc2nc(-c3ccccc3)cs2)n[nH]c1=S | inactive | Non-toxic | 300 mg/kg | Non-toxic | 100 mg/kg |  |  | inactive |  | 
S=c1[nH]nc(Nc2nc(-c3ccc(Cl)cc3)cs2)n1-c1ccccc1 | inactive | Non-toxic | 300 mg/kg | Non-toxic |  |  |  | inactive |  | inhibition [1]: inactive
COc1ccc(-n2c(Nc3nc(-c4ccc([N+](=O)[O-])cc4)cs3)n[nH]c2=S)cc1 |  |  | 300 mg/kg | Non-toxic | 100 mg/kg |  | 300 mg/kg | inactive | 300 mg/kg | 
Cc1ccc(-n2c(Nc3nc(-c4ccc(Cl)cc4)cs3)n[nH]c2=S)cc1 | inactive |  | 300 mg/kg | Non-toxic | 300 mg/kg |  |  | inactive | 300 mg/kg | 
Cc1ccc(-n2c(Nc3nc(-c4ccc(Br)cc4)cs3)n[nH]c2=S)cc1 |  |  | 300 mg/kg | Non-toxic | 100 mg/kg |  | 300 mg/kg |  | 100 mg/kg | minimal effective dose [6]: 300 mg/kg
CCC1(c2ccccc2)C(=O)NC(=O)NC1=O [PHENOBARBITAL] |  |  | 30 mg/kg |  | 100 mg/kg | 100 mg/kg |  |  | 300 mg/kg | ED50 [17]: 21.8 mg/kg; ED50 [15]: 13.2 mg/kg
CCCC(CCC)C(=O)[O-].[Na+] [VALPROATE SODIUM] |  |  |  |  |  |  |  |  |  | ED50 [15]: 149 mg/kg
Cc1ccccc1-n1c(Nc2nc(-c3ccc([N+](=O)[O-])cc3)cs2)n[nH]c1=S |  |  | 100 mg/kg |  | 100 mg/kg | 300 mg/kg | 300 mg/kg |  | 100 mg/kg | minimal effective dose [6]: 100 mg/kg
O=[N+]([O-])c1ccc(-c2csc(Nc3n[nH]c(=S)n3-c3ccccc3)n2)cc1 | inactive |  | 300 mg/kg |  |  | 300 mg/kg |  | inactive | 300 mg/kg | inhibition [1]: inactive
CCC1(C)CC(=O)NC1=O (stereo not drawn) [ETHOSUXIMIDE] |  | Non-toxic |  | Non-toxic |  |  | 300 mg/kg | inactive |  | inhibition [1]: inactive; inhibition [11]: inactive; minimal effective dose [6]: 100 mg/kg
NC(=O)N1c2ccccc2C=Cc2ccccc21 [CARBAMAZEPINE] |  |  |  |  |  |  |  |  |  | ED50 [17]: 8.8 mg/kg; ED50 [15]: > 100 mg/kg
